Measured values published in ChEMBL document CHEMBL3286391, “High content screening of diverse compound libraries identifies potent modulators of tubulin dynamics” (ACS Med Chem Lett, 2014).
pEC50: −log10 of the molar value. One block for each compound: values may come before it. Calls of active or inactive are those of the source. No cut-off for these calls is given here.

Key:
[1] = test system: U2OS; test: Induction of mitotic arrest in human U2OS cells assessed as mitotic index after 20 hrs by microscopic analysis
[2] = test system: U2OS; test: Growth inhibition of human U2OS cells after 72 hrs by sulforhodamine B assay; type: functional
Procedure, shortened: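 GI50 in U2OS cells. Mean of at least two independent experiments, each in triplicate.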

[3] = target: Tubulin (Homo sapiens) (UniProt P68371+Q9H4B7+P0DPH7+P68366+Q13509+Q71U36+P04350+Q3ZCM7+P07437+P68363+Q9BQE3+Q6PEY2+Q13885+Q9BVA1+Q9BUF5); test: Binding affinity to tubulin in human U2OS cells assessed as disruption of tubulin network at 100 nM after 20 hrs by DAPI staining-based confocal microscopic analysis; type: cell-based
Procedure, shortened: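 U2OS cells treated with compound, then stained with DAPI and an α-tubulin antibody. Tubulin network imaged by confocal microscopy.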

[4] = Solubility of the compound at >1 uM; type: physicochemical
[5] = species on record: Sus scrofa; test: Displacement of colchicine from porcine alpha/beta tubulin assessed as decrease in colchicine fluorescence intensity after 1 hr by spectrophotometric analysis
Procedure, shortened: (§1)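 Colchicine (3 μM), tubulin (3 μM) and compound incubated 1 h at 37 °C. Colchicine fluorescence intensity read at ex/em 365/435 nm. Nocodazole served as positive control. Mean ± s.e.m. of one experiment run in triplicate.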

[6] = Stability of the compound; type: physicochemical
[7] = species on record: Sus scrofa; test: Displacement of BODIPY-FL-vinblastine from porcine alpha/beta tubulin at 20 to 60 uM after 20 hrs by fluorescence polarization assay
Procedure, shortened: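 Fluorescence polarization assay with FL-BODIPY-vinblastine tracer (2 μM) and tubulin (2 μM). Unlabeled vinblastine served as positive control. Ex/em 485/520 nm. Mean ± s.e.m. of one experiment run in triplicate.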

[8] = species on record: Sus scrofa; test: Displacement of colchicine from porcine alpha/beta tubulin assessed as decrease in colchicine fluorescence intensity at 5 to 20 uM after 1 hr by spectrophotometric analysis relative to control
Procedure, shortened: as §1

[9] = species on record: Sus scrofa; test: Inhibition of porcine alpha/beta tubulin polymerization at 10 uM after 1 hr by spectrophotometric analysis
Procedure, shortened: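 Tubulin (3 mg/mL) incubated with compound (10 μM) and GTP at 37 °C for 1 h to monitor polymerization.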

[10] = Solubility of the compound; type: physicochemical
[11] = test system: U2OS; test: Induction of mitotic arrest in human U2OS cells assessed as mitotic index after 72 hrs by microscopic analysis; type: functional, cell-based; details: in the assay text read “after 20 hrs” for “after 72 hrs”
Procedure, shortened: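 Phenotypic high content assay in U2OS osteosarcoma cells. Cells stained for phosphorylated histone H3 (mitotic marker) and Hoechst, imaged on an automated high content microscope. An algorithm scores the percentage of cells arrested in mitosis. MI EC50 is the mean of at least two independent experiments, each in triplicate.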

[12] = test system: U2OS; test: Induction of mitotic arrest in human U2OS cells at 50 uM after 72 hrs by microscopic analysis relative to control; type: functional; details: in the assay text read “after 20 hrs” for “after 72 hrs”
Procedure, shortened: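 Primary screen in U2OS cells at a single 50 μM concentration, in triplicate. Cells stained for phospho-histone H3 with Hoechst counterstain and imaged by automated high content microscopy. Percentage of mitotically arrested cells calculated by algorithm.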

- pEC50 [1]: 4.89
Structure (SMILES): O=C(Cc1ccc2ccccc2c1)NCc1ccco1

- GI50 [2]: 46 nM
- pEC50 [1]: 7.00
Structure (SMILES): CC(C)CNC(=O)c1ccc(-c2ccc(CC(=O)NCc3ccco3)cc2)cc1

- Activity [3]: Active
- GI50 [2]: 11 nM
- solubility [4]: Insoluble
- pEC50 [1]: 7.55
Structure (SMILES): CC(=O)c1ccc(-c2ccc(CC(=O)NCc3ccccc3)cc2)cc1

- GI50 [2]: 24 nM
- pEC50 [1]: 7.12
Structure (SMILES): CC(=O)c1ccc(-c2ccc(CC(=O)NCc3ccco3)cc2)cc1

- GI50 [2]: 120 nM
- pEC50 [1]: 6.31
Structure (SMILES): CC(=O)Nc1cccc(-c2ccc(CC(=O)NCc3ccco3)cc2)c1

- GI50 [2]: 603 nM
- pEC50 [1]: 5.93
Structure (SMILES): COc1c(C)cc(-c2ccc(CC(=O)NCc3ccco3)cc2)cc1C

- GI50 [2]: 120 nM
Structure (SMILES): O=C(Cc1ccc(-c2ccc(OC(F)(F)F)cc2)cc1)NCc1ccco1

- pEC50 [1]: < 4.40
Structure (SMILES): COc1cc(-c2ccc(CC(=O)NCc3ccco3)cc2)cc(OC)c1OC

- Activity [3]: Active
- inhibition [5]: Dose-dependent effect
- Stability [6]: Stable
- inhibition [7]: inactive
- Imax [8]: 45%
- inhibition [9]: Active
- GI50 [2]: 21 nM
- pEC50 [1]: 7.29
- solubility [10]: soluble
Structure (SMILES): CNC(=O)c1ccc(-c2ccc(CC(=O)NCc3ccco3)cc2)cc1

- inhibition [9]: inactive
- pEC50 [1]: < 4.40
Structure (SMILES): O=C(Cc1ccc(-c2ccccc2)cc1)NCc1cccc(Br)c1

- pEC50 [1]: < 4.70
Structure (SMILES): O=C(Cc1ccc(-c2ccc(C(=O)O)cc2)cc1)NCc1ccco1

- inhibition [9]: Active
- GI50 [2]: 150 nM
- pEC50 [1]: 6.29
Structure (SMILES): O=C(Cc1ccc(-c2ccccc2)cc1)NCc1ccco1
- inhibition [11]: Dose-dependent effect
- Activity [12]: 40%

- inhibition [9]: Active
- GI50 [2]: 111 nM
- pEC50 [1]: 6.28
Structure (SMILES): N#Cc1ccc(-c2ccc(CC(=O)NCc3ccco3)cc2)cc1

- pEC50 [1]: < 4.40
Structure (SMILES): O=C(NCc1ccco1)c1ccc(-c2ccccc2)cc1

- GI50 [2]: 100 nM
- pEC50 [1]: 6.47
Structure (SMILES): Cc1ccc(-c2ccc(CC(=O)NCc3ccco3)cc2)cc1F

- GI50 [2]: 27 nM
- pEC50 [1]: 7.09
Structure (SMILES): COC(=O)c1ccc(-c2ccc(CC(=O)NCc3ccccc3)cc2)cc1

- GI50 [2]: 24 nM
- pEC50 [1]: 7.14
Structure (SMILES): COC(=O)c1ccc(-c2ccc(CC(=O)NCc3ccco3)cc2)cc1

- pEC50 [1]: 4.89
Structure (SMILES): CC(=O)c1ccccc1-c1ccc(CC(=O)NCc2ccco2)cc1

- GI50 [2]: 31 nM
- pEC50 [1]: 6.84
Structure (SMILES): O=C(Cc1ccc(-c2ccc3c(c2)OCO3)cc1)NCc1ccco1

The next lines start with the compound.

Structure (SMILES): O=C(NCc1ccco1)c1cnc2ccccc2c1
- pEC50 [1]: < 4.40

Structure (SMILES): O=C(Cc1ccc(-c2ccccc2)cc1)NCc1ccccn1
- pEC50 [1]: 5.01

Structure (SMILES): CN(Cc1ccccc1)C(=O)Cc1ccc(-c2ccccc2)cc1
- pEC50 [1]: 4.52

Structure (SMILES): O=C(Cc1ccc(-c2ccccc2)cc1)NCc1ccccc1
- pEC50 [1]: 6.60

Structure (SMILES): O=C(NCc1ccco1)c1ccc(C(=O)c2ccccc2)cc1
- pEC50 [1]: < 4.40

Structure (SMILES): O=C(NCc1ccco1)c1cc2ccccc2o1
- pEC50 [1]: < 4.40

Structure (SMILES): O=C(Cc1ccc(-c2ccccc2)cc1)NCc1ccncc1
- pEC50 [1]: 4.78

Structure (SMILES): C[C@@H](NC(=O)Cc1ccc(-c2ccccc2)cc1)c1ccccc1
- pEC50 [1]: 5.32

Structure (SMILES): C[C@H](NC(=O)Cc1ccc(-c2ccccc2)cc1)c1ccccc1
- pEC50 [1]: < 4.40

Structure (SMILES): COC(=O)Nc1nc2cc(C(=O)c3cccs3)ccc2[nH]1 [NOCODAZOLE]
- Imax [8]: 85%
- inhibition [9]: Active
- pEC50 [1]: 7.30

Structure (SMILES): CC(C)CNC(=O)Cc1ccc(-c2ccccc2)cc1
- pEC50 [1]: < 4.40

Structure (SMILES): O=C(Cc1ccc(-c2ccccc2)cc1)Nc1ccccc1
- pEC50 [1]: < 4.40

Structure (SMILES): COc1ccc(CNC(=O)Cc2ccc(-c3ccccc3)cc2)cc1
- pEC50 [1]: 5.72

Structure (SMILES): O=C(NCc1ccco1)c1ccccc1-c1ccccc1
- pEC50 [1]: < 4.40
